Several values for one entry are separate records, joined by “and”; a condition that tells them apart may be missing. Identical values can stand only once.
Legend:
[1] = biological target: T1, h15-LOX-1 (Homo sapiens, UniProt P16050); assay: Allosteric modulation of 14S-HpDHA epoxidation by h15-LOX-1; format: biochemical
T1 sequence (P16050 1-662): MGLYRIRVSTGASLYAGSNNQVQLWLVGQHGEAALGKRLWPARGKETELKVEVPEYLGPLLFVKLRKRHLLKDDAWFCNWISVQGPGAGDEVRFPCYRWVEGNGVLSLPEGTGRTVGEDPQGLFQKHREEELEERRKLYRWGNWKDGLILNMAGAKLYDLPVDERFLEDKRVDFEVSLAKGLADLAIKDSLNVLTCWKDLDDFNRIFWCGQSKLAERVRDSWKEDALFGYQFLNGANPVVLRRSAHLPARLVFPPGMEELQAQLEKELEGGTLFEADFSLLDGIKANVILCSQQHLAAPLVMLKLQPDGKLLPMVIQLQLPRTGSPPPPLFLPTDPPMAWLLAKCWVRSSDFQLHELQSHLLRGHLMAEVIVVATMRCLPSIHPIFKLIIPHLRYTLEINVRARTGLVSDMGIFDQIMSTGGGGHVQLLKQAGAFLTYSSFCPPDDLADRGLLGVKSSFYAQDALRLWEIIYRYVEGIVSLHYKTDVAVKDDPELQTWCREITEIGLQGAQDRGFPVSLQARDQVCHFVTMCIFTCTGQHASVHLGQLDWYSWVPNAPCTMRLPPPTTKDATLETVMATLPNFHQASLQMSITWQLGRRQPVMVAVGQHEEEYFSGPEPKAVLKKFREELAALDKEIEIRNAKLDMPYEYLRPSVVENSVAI
Method in brief: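 Recombinant human h15-LOX-1 (0.125 μM, 25 mM HEPES pH 7.5, 20 min) or h12-LOX (0.3 μM, pH 8.0, 1 h) reacted at room temperature with 1 μM 14S-HpDHA while oxylipin modulator was titrated (1–100 μM), or with 14S-HpDHA varied alone (1–50 μM). Products were reduced and analysed by LC-MS. Dehydration (epoxide) versus oxygenation product percentages were calculated, N = 3.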

[2] = system: human platelets; assay: Collagen-stimulated platelet aggregation; format: cell-based; conditions: ≥1 μM, 10 min incubation, collagen 0.25 μg/mL
Method in brief: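 Washed human platelets were isolated by serial centrifugation and resuspended in Tyrode's buffer at 3 × 10^8/mL. They were preincubated with test compound (1–10 μM) for 10 min at 37 °C, then stimulated with 0.25 μg/mL collagen while stirring at 1100 rpm. Maximum aggregation was read as the light-transmittance change, mean ± SEM of 3–5 independent experiments. Comparison versus vehicle used one-way ANOVA with Dunnett's test.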

[3] = biological target: T2, h12-LOX (Homo sapiens, UniProt P18054); assay: Product analysis of h12-LOX reactions; format: biochemical; conditions: h12-LOX + 1 μM 14S-HpDHA, 60 min, pH 8.0, ambient O2
T2 sequence (P18054 1-663): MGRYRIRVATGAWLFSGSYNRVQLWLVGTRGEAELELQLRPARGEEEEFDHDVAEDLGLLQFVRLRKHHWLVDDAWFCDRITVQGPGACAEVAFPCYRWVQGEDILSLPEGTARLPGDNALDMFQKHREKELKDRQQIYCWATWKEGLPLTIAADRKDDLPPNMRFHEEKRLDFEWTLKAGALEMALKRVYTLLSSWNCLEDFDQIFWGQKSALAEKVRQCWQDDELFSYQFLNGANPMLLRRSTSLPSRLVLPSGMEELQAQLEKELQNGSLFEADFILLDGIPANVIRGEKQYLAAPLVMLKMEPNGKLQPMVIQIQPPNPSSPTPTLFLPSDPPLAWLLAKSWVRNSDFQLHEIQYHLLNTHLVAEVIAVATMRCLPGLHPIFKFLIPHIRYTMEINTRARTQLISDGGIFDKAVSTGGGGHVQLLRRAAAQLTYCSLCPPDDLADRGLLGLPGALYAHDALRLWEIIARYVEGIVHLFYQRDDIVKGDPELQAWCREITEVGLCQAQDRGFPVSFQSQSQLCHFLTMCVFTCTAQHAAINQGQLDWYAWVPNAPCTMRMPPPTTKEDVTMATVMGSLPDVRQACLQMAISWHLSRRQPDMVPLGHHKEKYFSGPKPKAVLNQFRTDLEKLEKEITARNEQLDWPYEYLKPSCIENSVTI
Method in brief: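 h15-LOX-1 (0.125 μM, pH 7.5) or h12-LOX (0.300 μM, pH 8.0) was reacted in 25 mM HEPES at room temperature under ambient O2. Substrates were 10 μM DHA for 1 min (monitored at 234 nm) or 1 μM 14S-HpDHA for 20 min (h15-LOX-1) or 1 h (h12-LOX) (monitored at 270 nm). Reactions were quenched with acetic acid, spiked with d5-maresin-1, extracted into DCM and background-subtracted against a no-enzyme control. Split samples were run with or without trimethyl phosphite reduction. Products were identified by C18 LC-MS/MS (qTOF), N = 3.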

[4] = biological target: T2, h12-LOX; assay: Steady-state kinetics of h12-LOX
[5] = h12-LOX + substrate, 25 mM HEPES pH 8.0, RT

CC/C=C\C/C=C\C[C@@H](/C=C/C=C\C/C=C\C/C=C\CCC(=O)O)OO [14S-HpDHA, 14S-hydroperoxy-4Z,7Z,10Z,12E,16Z,19Z-docosahexaenoic acid]
7S,14S-EZE-diHDHA (oxygenation product) ([1]; h15-LOX-1, 14S-HpDHA at high concentration (50 μM)): 76 ± 0.5% | 7R/S,14S-EEE-diHDHA (epoxide degradation product) ([1]; h15-LOX-1, 14S-HpDHA at low concentration (1 μM)): 71 ± 11% | reduction in aggregation compared to vehicle control [2]: > 90% | product profile: 7S,14S-EZE-diHpDHA [3]: 12% and 12 ± 2% | product profile: 13S,14S-epoxy-DHA (detected as 7S/R,14S-EEE-diHDHA) [3]: 76% and 76 ± 11% | product profile: 14S,20-diHpDHA [3]: 13% and 13 ± 9% | fold difference of 13S,14S-epoxy-DHA biosynthetic flux ([4]; h12-LOX + 14S-HpDHA): 1.0 | 13S,14S-epoxy-DHA biosynthetic flux ([4]; h12-LOX + 14S-HpDHA, B.F. = kcat/KM * % product): 0.0018 | Km [4, 5]: 88 ± 16 µM | kcat [4, 5]: 0.22 ± 0.02 s⁻¹ | reduction of kcat ([4]; h12-LOX, 14S-HpDHA relative to DHA): 60 fold | fold difference of kcat/KM ([4]; h12-LOX, kcat/KM of enzyme with DHA set to 1 (Table 5)): −5880

— PMC7729281 (Biochemistry, 2020)
